Starred links: 1 amine or outer side, 2 acyl side, 3 side chain; linkers in the order of their positions; H or OH if unused. Positions of bridges follow the written chain, without caps; N, C: chain ends. Non-standard residues stand in square brackets, D forms with d. Residues, ends and D or L forms follow the SMILES beside them. Chains are numbered I, II in the order given. Actinocin(9to1) = Cc1c2oc3c(C)ccc(C(=O)[*:1])c3nc-2c(C(=O)[*:2])c(N)c1=O; NMeV = CN[C@H](C(=O)O)C(C)C; Sar = CNCC(=O)O
Tests used:
P388 [1] = assay: Antitumor activity against P388/S (AMD sensitive) in male BDF1 mice measured as optimal dose at dose 1.0-5.0 mg/Kg/inj, ip
P388 [2] = assay: Antitumor activity against P388/ADR (adriamycin resistant), in male BDF1 mice measured as optimal dose at dose 1.0-5.0 mg/Kg/inj, ip
B16 [3] = assay: In vivo antitumor activity against B16 melanoma cells at a optimal dose 300 ug/Kg /inj measured as %ILS (%increase life span); format: functional; details: Mus musculus
Summary of the method: (§1)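 BDF1 mice in groups of nine were implanted ip on day 0 with 0.2 mL of 1:5 (w/v) B16 melanoma brei; drugs were given ip. Survival is reported as median survival time in days with range, and as %ILS, with survivors counted on day 65 out of total injected.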

B16 [4] = assay: In vivo antitumor activity against B16 melanoma cells at dose 300 ug/Kg /inj measured as Mean survival time (MST); format: functional, Mus musculus
Summary of the method: as §1

MC-38 [5] = assay: Activity against advanced carcinoma C38 Tumor in CDF1 Mice at dose 0.15 mg/kg measured as % inhibition of tumor; format: functional; details: Mus musculus
B16 [6] = assay: In vivo Antitumor activity against B16 melanoma cells at a optimal dose measured as %ILS (%increase life span); format: functional, Mus musculus
Summary of the method: as §1

B16 [7] = assay: In vivo Antitumor activity against B16 melanoma cells at dose 250 ug/Kg /inj measured as Mean survival time (MST); format: functional, Mus musculus
Summary of the method: as §1

MC-38 [8] = assay: Activity against advanced carcinoma C38 Tumor in CDF1 Mice at dose 0.30 mg/kg measured as % inhibition of tumor; format: functional; details: Mus musculus
MC-38 [9] = assay: Activity against advanced carcinoma C38 Tumor in CDF1 Mice at dose 0.45 mg/kg measured as % inhibition of tumor; format: functional; details: Mus musculus
MC-38 [10] = assay: Activity against advanced carcinoma C38 Tumor in CDF1 Mice at dose 0.60 mg/kg measured as % inhibition of tumor; format: functional; details: Mus musculus
MC-38 [11] = assay: Mean survival time of treated /untreated group x100. (number of over 100-day survivors/ number of total mice in the group) at a dose 0.60 mg/kg; format: functional, Mus musculus; details: dose 0.6 mg/kg
Summary of the method: (§2)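 CDF1 mice were implanted sc on day 0 with colon 38 adenocarcinoma fragments (70 mg) and given iv drug on days 1, 5 and 9. %T/C = median survival of treated / untreated × 100. Number of mice surviving over 100 days / group total is given in parentheses.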

MC-38 [12] = assay: Mean survival time of treated /untreategroup x100. (number of over 100-day survivors/ number of total mice in the group) at a dose 0.075 mg/kg; format: functional, Mus musculus
Summary of the method: as §2

MC-38 [13] = assay: Mean survival time of treated /untreategroup x100. (number of over 100-day survivors/ number of total mice in the group) at a dose 0.15 mg/kg; format: functional, Mus musculus
Summary of the method: as §2

MC-38 [14] = assay: Mean survival time of treated /untreategroup x100. (number of over 100-day survivors/ number of total mice in the group) at a dose 0.30 mg/kg; format: functional, Mus musculus; details: dose 0.3 mg/kg
Summary of the method: as §2

MC-38 [15] = assay: Mean survival time of treated /untreategroup x100. (number of over 100-day survivors/ number of total mice in the group) at a dose 0.45 mg/kg; format: functional, Mus musculus
Summary of the method: as §2

MC-38 [16] = assay: Number of toxic deaths/number of mice in a group of non tumored mice treated in parallel with the tumor-bearing mice and observed for 100 days at a dose 0.075 mg/Kg; value given as 0/9; format: functional, Mus musculus
Summary of the method: (§3)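 Non-tumored CDF1 mice were treated in parallel with colon 38 tumor-bearing mice: iv injections on days 1, 5 and 9, groups of nine. Deaths were counted over 100 days of observation and reported as toxic deaths / mice in group.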

MC-38 [17] = assay: Number of toxic deaths/number of mice in a group of non tumored mice treated in parallel with the tumor-bearing mice and observed for 100 days at a dose 0.15 mg/Kg; value given as 1/9; format: toxicity; details: mouse, in vivo, 2400 h
Summary of the method: as §3

MC-38 [18] = assay: Number of toxic deaths/number of mice in a group of non tumored mice treated in parallel with the tumor-bearing mice and observed for 100 days at a dose 0.30 mg/Kg; value given as 0/9; format: functional, Mus musculus
Summary of the method: as §3

MC-38 [19] = assay: Number of toxic deaths/number of mice in a group of non tumored mice treated in parallel with the tumor-bearing mice and observed for 100 days at a dose 0.45 mg/Kg; value given as 1/9; format: toxicity; details: mouse, in vivo, 2400 h
Summary of the method: as §3

MC-38 [20] = assay: Activity against advanced carcinoma C38 Tumor in CDF1 Mice at dose 0.075 mg/kg measured as % inhibition of tumor; format: functional; details: Mus musculus
MC-38 [21] = assay: Number of toxic deaths/number of mice in a group of non tumored mice treated in parallel with the tumor-bearing mice and observed for 100 days at a dose 0.60 mg/Kg; value given as 4/9; format: toxicity; details: mouse, in vivo, 0.6 mg/kg, 2400 h
Summary of the method: as §3

HT-29 [22] = assay: 50% inhibition of incorporationf precursor [3H]thymidine into DNA HT-29 cell lines; format: functional, cell-based; details: Homo sapiens, HT-29, 2 h
Summary of the method: (§4)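 HT-29 colon carcinoma monolayers, 10^4 cells per well, five wells per concentration. Drug exposure lasted 2 h, with [³H]thymidine and [2-¹⁴C]uridine (0.5 μCi each) added for the last hour. Cells were washed, trypsinized, counted and precipitated onto glass-fiber filters with 10% TCA. Acid-precipitable radioactivity was measured. IC50 is the concentration inhibiting 50% of incorporation; data are averages of replicate experiments.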

P388 [23] = assay: 50% inhibition of incorporation of precursor [3H]thymidine into DNA P388 cell lines; format: functional, cell-based; details: Mus musculus, P388, 2 h
P388 [24] = assay: 50% inhibition of incorporation precursor [14C]uridine into RNA P388 cell lines; format: functional, cell-based; details: Mus musculus
Rattus norvegicus [25] = species on record: Rattus norvegicus; assay: Percent of the unconverted metabolite from incubation mixture containing rat microsomes; format: functional
Summary of the method: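 Tritiated analogues were incubated with two systems. (T) sonicated P388 cell homogenates, 37 °C for 16 h. (M) liver microsomes from phenobarbital-induced rats, 6 h with an NADPH-generating system (glucose-6-phosphate dehydrogenase plus glucose 6-phosphate). Metabolites and water-soluble conjugates were isolated, separated by HPLC and expressed as percentages.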

Rattus norvegicus [26] = species on record: Rattus norvegicus; assay: DNA-cleaving ability expressed as % of closed circular pBR322 DNA cleaved at 10 uM conc; format: functional
Summary of the method: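 pBR322 DNA (200 μM nucleotides) in 10 mM Tris·HCl pH 7.8 and 50 mM NaCl, with 4 mM Na₂S₂O₄ and 100 μM FeCl₂. Incubated with drug for 1 h at 20 °C, kept air-saturated. Supercoiled and open-circular forms were separated by agarose gel electrophoresis, stained with ethidium bromide and quantitated by densitometry. % cleaved was calculated from the open- and closed-circular amounts.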

Rattus norvegicus [27] = species on record: Rattus norvegicus; assay: The formation of adrenochrome from epinephrine in the absence of SOD(super oxide dismutase); format: functional
Summary of the method: (§5)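 Drug-stimulated superoxide generation with rat liver microsomal enzymes and NADPH as cofactor. NADPH oxidation was read at 340 nm. Adrenochrome formed from epinephrine was read at 480 nm, with or without superoxide dismutase. % stimulation = [(drug-stimulated rate − basal rate)/basal rate] × 100. Values are mean ± standard error of triplicate analyses.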

Rattus norvegicus [28] = species on record: Rattus norvegicus; assay: The formation of adrenochrome from epinephrine in the presence of SOD(super oxide dismutase); + denotes ' Inhibited'; format: functional
Summary of the method: as §5

Rattus norvegicus [29] = species on record: Rattus norvegicus; assay: Stimulation of NADPH oxidation in the presence of rat liver microsomes; format: functional
Summary of the method: as §5

HT-29 [30] = assay: 50% inhibition of incorporationf precursor [3H]thymidine into RNA HT-29 cell lines; format: functional, cell-based; details: Homo sapiens, HT-29, 2 h; in the assay text read “[14C]uridine” for “[3H]thymidine”
Summary of the method: as §4

pBR322 plasmid DNA = assay: DNA-cleaving ability expressed as % of closed circular pBR322 DNA cleaved at 100 uM conc
P388 (Mus musculus) = assay: Percent of the unconverted metabolite from incubation mixture containing tumor cell homogenate(T)
P388 [31] = assay: Antitumor activity in P388/ADR (adriamycin resistant), in male BDF1 mice measured as optimal dose at dose
P388 [32] = assay: Antitumor activity in P388/S(AMD sensitive) in male BDF1 mice measured as optimal dose at dose 0.075-2.5 mg/kg/injection, ip

Structure (SMILES): CO[C@@]12[C@H](COC(N)=O)C3=C(C(=O)C(C)=C(N)C3=O)N1C[C@@H]1N[C@@H]12 [MITOMYCIN]
- optimal dose (P388 [1]): 3 mg/kg
- optimal dose (P388 [2]): 3 mg/kg

Structure (SMILES): Cc1nc2c(C(=O)N[C@@H]3C(=O)N[C@H](C(C)C)C(=O)N4CCC[C@H]4C(=O)N(C)CC(=O)N(C)[C@@H](C(C)C)C(=O)O[C@@H]3C)c3nc4c(C(=O)N[C@@H]5C(=O)N[C@H](C(C)C)C(=O)N6CCC[C@H]6C(=O)N(C)CC(=O)N(C)[C@@H](C(C)C)C(=O)O[C@@H]5C)c(N)c(=O)c(C)c-4oc3c(C)c2o1
- ILS at 0.3 mg/kg (B16 [3]): 124%
- MST (B16 [4]): 65

Structure (SMILES): Cc1c2oc3c(C)ccc(C(=O)N[C@@H]4C(=O)N[C@H](C(C)C)C(=O)N5CCC[C@H]5C(=O)N(C)CC(=O)N(C)[C@@H](C(C)C)C(=O)O[C@@H]4C)c3nc-2c(C(=O)N[C@@H]2C(=O)N[C@H](C(C)C)C(=O)N3CCC[C@H]3C(=O)N(C)CC(=O)N(C)[C@@H](C(C)C)C(=O)O[C@@H]2C)c(N)c1=O [DACTINOMYCIN] (I: T[dV]P[Sar][NMeV] / II: T[dV]P[Sar][NMeV]; ester I:1-I:C, II:1-II:C; linker I:N-II:N via Actinocin(9to1))
- inhibition in vivo at 0.15 mg/kg (MC-38 [5]): 30%
- ILS (B16 [6]): 48%
- MST (B16 [7]): 43
- inhibition in vivo at 0.3 mg/kg (MC-38 [8]): 67%
- inhibition in vivo at 0.45 mg/kg (MC-38 [9]): 83%
- inhibition in vivo at 0.6 mg/kg (MC-38 [10]): 89%
- T/C (MC-38 [11]): 103%
- T/C (MC-38 [12]): 100%
- T/C (MC-38 [13]): 107%
- T/C (MC-38 [14]): 134%
- T/C (MC-38 [15]): 170%
- Toxic deaths (MC-38 [16]): 0
- Toxic deaths (MC-38 [17]): 1
- Toxic deaths (MC-38 [18]): 0
- Toxic deaths (MC-38 [19]): 1
- inhibition in vivo at 0.075 mg/kg (MC-38 [20]): 30%
- Toxic deaths (MC-38 [21]): 4
- IC50 (HT-29 [22]): 0.9 µM
- IC50 (P388 [23]): 1.1 µM
- IC50 (P388 [24]): 0.05 µM
- Activity (Rattus norvegicus [25]): 100%
- Activity (Rattus norvegicus [26]): 10%
- Adrenochrome formation (Rattus norvegicus [27]): 2.29 nM min-1 (mg of protein)-1
- Adrenochrome formation (Rattus norvegicus [28]): Inhibited
- NADPH oxidation (nM min-1 (mg of protein)-1) (Rattus norvegicus [29]): 10
- IC50 (HT-29 [30]): 0.1 µM
- Activity (pBR322 plasmid DNA): 22%
- Activity (P388 (Mus musculus)): 100%
- optimal dose (P388 [31]): 0.25 mg/kg
- optimal dose (P388 [32]): 0.25 mg/kg

Source: ChEMBL document CHEMBL1124291, “New actinomycin D analogues as superior chemotherapeutic agents against primary and advanced colon tumors and colon xenografts in nude mice” (J Med Chem, 1988)
